MC4R antag cAMP – human MC4R antagonism in cAMP assay; P32245; MC4R-expressing cells, MTII-stimulated cAMP, LANCE TR-FRET; inhibition, % at 6.5 µM; actives 0.48% (n = 360,000);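 active means inhibition above its plate's cutoff, the mean of tested wells on that plate plus 3 SD, cut at about 29% in these data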;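 further: 0% = Melanotan II alone and 100% = Melanotan II plus saturating MCL0020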
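Assay system: human MC4R-expressing U2OS cells; reagent: Melanotan II stimulation of cells; dosing: 6.5 µM single dose; timing: compound 30 min, challenge 1 h, detection 1 h; signal: TR-FRET cAMP assay; replicates: one well per compound, no replicates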
HTR2A ag – activates the mouse 5-HT2A serotonin receptor | P35363 | CHO-K1 mHTR2A beta-arrestin complementation, luminescence; percent of 30 µM serotonin response | activation, % at 7.6 µM | actives 0.66% (n = 360,000) | AID 624169;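 active means activation above a run cutoff, the mean activation of all tested compounds plus 3 SD, cut at about 14% in these data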;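 further: 0% = plate median of compound wells and 100% = 30 µM serotonin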
EBI2 block – blocks human EBI2 receptor beta-arrestin signaling | P32249 | EBI2 beta-arrestin recruitment, luminescence, 7a,25-OHC stimulated | inhibition, % at 5 µM | actives 0.81% (n = 360,000) | AID 651636; in the data active means inhibition above about 38%;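 further: enzyme fragment complementation signal reports receptor beta-arrestin coupling in cells; 0% = agonist plus DMSO wells and 100% = wells without agonist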
Target sequence (P32249 whole entry, looked up, the tested form may be a part): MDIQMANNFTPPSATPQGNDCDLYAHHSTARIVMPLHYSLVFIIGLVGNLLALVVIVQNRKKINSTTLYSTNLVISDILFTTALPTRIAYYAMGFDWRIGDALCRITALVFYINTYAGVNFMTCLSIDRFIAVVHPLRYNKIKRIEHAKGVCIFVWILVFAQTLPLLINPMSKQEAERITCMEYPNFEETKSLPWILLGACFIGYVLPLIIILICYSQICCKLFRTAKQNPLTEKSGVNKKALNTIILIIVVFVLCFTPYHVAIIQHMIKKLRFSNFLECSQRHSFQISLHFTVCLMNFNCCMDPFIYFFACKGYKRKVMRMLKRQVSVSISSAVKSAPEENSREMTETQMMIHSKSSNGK
MC4R barr agon – human MC4R agonism via beta-arrestin | U2OS MC4R beta-arrestin complementation, luminescence; percent of melanotan II response, DMSO zero | P32245 | activation, % at 8.9 µM | actives 0.98% (n = 360,000) | AID 540308;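 active means activation above a per-plate cutoff, the mean activation of sample wells on that plate plus 3 SD, cut at about 8% in these data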
MOR ag counter – activates human mu opioid receptor in HTR2A counterscreen; shares compounds with HTR2A ag; U2OS OPRM1 beta-arrestin PathHunter, luminescence; DMSO 0%, DAMGO 9.3 µM 100%; activation, % at 9.3 µM; actives 5.3% (n = 2,300); AID 624380;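 active means mean activation above the mean of DMSO-only wells plus 3 SD, cut at about 0.5% in these data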
m5-HT2A ag conf – confirmation of mouse HTR2A serotonin receptor agonists. shares compounds with HTR2A ag. CHO-K1 PathHunter beta-arrestin recruitment, luminescence; DMSO 0%, 30 µM serotonin 100%. activation, % at 7.6 µM. actives 19% (n = 2,300). AID 624381;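 active means mean activation across triplicates above the hit threshold derived in the original primary screen, cut at about 15% in these data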
* = called active by the depositor; . = not tested or not shown. Most compounds without a hit are left out; they make up all but 2.8% or so of the library.

SMILES | MC4R antag cAMP | HTR2A ag | EBI2 block | MC4R barr agon | MOR ag counter | m5-HT2A ag conf
COc1cccc2c1cc1c(=O)n(CC(=O)N3CCC(C)CC3)nc(C)n12 | 2 | 17* | -6 | 1 | 0 | 57*
Cn1c(=O)c2cc(NC(=O)Cc3cccnc3)ccc2n1-c1ccc2ccccc2c1 | 1 | 0 | 5 | -2 | . | .
CCOC(=O)[C@H]1[C@H]2COc3ccc(Cl)cc3[C@@H]2N2C(=O)c3ccc(C)cc3NC(=O)[C@@]12C | 4 | 15* | -3 | 2 | -1 | -3
COc1ccc(/C=N/NC(=O)CCc2nc3ccccc3[nH]2)cc1 | 9 | 16* | -3 | -1 | -1 | -2
Cc1ccnc(NC(=O)CNC(=O)c2ccc(Br)o2)c1 | 1 | 0 | -15 | 1 | . | .
COc1ccccc1CNC(=O)CN1C(=O)NC2(CCCc3sccc32)C1=O (configuration not stated) | 3 | 1 | 9 | 1 | . | .
Cc1cc(-c2onc(C)c2C(=O)Oc2ccc(Cl)cc2)no1 | 9 | 19* | 5 | -1 | 0 | -4
COc1ccc(NC(=O)c2cncc(Br)c2)cc1S(N)(=O)=O | 6 | 7 | 0 | -2 | . | .
CN(C)c1ccc(C(C(=O)NCc2ccccc2)N(Cc2cccnc2)C(=O)c2snc(C(N)=O)c2N)cc1 (configuration not stated) | 28 | 19* | -19 | 2 | -1 | -1
Cc1cc(NC(=O)CCSc2ccccc2)ccc1Br | -4 | -3 | 15 | 2 | . | .
Brc1cccc(CN2CCN(c3ncccn3)CC2)c1 | 3 | 33* | -6 | -2 | 0 | 84*
N#CC1C(=O)NC(=O)C(C#N)C12CCCC2 (configuration not stated) | . | 1 | -5 | . | . | .
CC(=O)NCC1(c2ccccc2)CCN(CC2COc3ccccc3O2)CC1 (configuration not stated) | . | 20* | -11 | . | 0 | 44*
Cc1cc(Cl)ccc1OCC(=O)N1CCCCC1 | 0 | -2 | 8 | -1 | . | .
O=S(=O)(NC1=NCCCCC1)c1cc(F)ccc1F | -2 | 22* | -7 | -2 | -1 | 2
O=C1C=C(c2n[nH]nc2-c2ccccc2)C[C@@H](c2ccc(F)cc2)C1 | 9 | 15* | 18 | 6 | -1 | -4
C=CCn1c(=NC(=O)c2ccc(S(=O)(=O)N3CCc4ccccc4C3)cc2)sc2cc(S(N)(=O)=O)ccc21 | -3 | 22* | 8 | -3 | -1 | 13
CCn1nc(NC(=O)CC(C)C)c2cc3ccc(C)cc3nc21 | 2 | 14* | -4 | 1 | 0 | -5
CCOC(=O)N1CCN(S(=O)(=O)c2ccc(C(=O)NNc3nc4c(C)cc(C)cc4s3)cc2)CC1 | 4 | -3 | -7 | -1 | . | .
CCOC(=O)C1CCN(C(=O)Nc2ccccc2Cl)CC1 | 0 | 15* | -12 | -2 | -1 | -1
COc1ccc(-c2c(C#N)c(SCc3c(C)noc3C)nc3c2C(=O)CC(C)(C)C3)cc1 | 14 | 18* | 41 | -1 | -1 | -3
N#C/C(=N\Nc1cccc(C(F)(F)F)c1)C(=O)c1ccsc1 | 6 | -1 | -14 | -1 | . | .
O=C1C=C(c2cc3ccccc3o2)C[C@@H](c2ccc(F)cc2)C1 | 1 | -2 | 26 | 1 | . | .
Cc1nn(C(=O)CCC(=O)NCc2ccccc2Cl)c2ccccc12 | 0 | 0 | 11 | -2 | . | .
CCOC(=O)c1ccc(NC(=O)c2nc[nH]c2C(=O)N[C@@H](CC(C)C)C(=O)OC(C)(C)C)cc1 | 5 | 4 | -12 | 0 | . | .
SMILES | MC4R antag cAMP | HTR2A ag | EBI2 block | MC4R barr agon | MOR ag counter | m5-HT2A ag conf
O=C(NCCCN1CCN(c2cccc(Cl)c2)CC1)c1cccc(N2CCCC2=O)c1 | 2 | 17* | -2 | -1 | -1 | 4
C=CCN1CCc2c(cc(O)c(O)c2Br)[C@@H](c2ccccc2)C1 | -7 | 61* | 6 | 1 | 0 | 141*
C/C(=N\Nc1cc(C)nc(-c2ccccc2)n1)c1cccc([N+](=O)[O-])c1 | -3 | 3 | 21 | -1 | . | .
COCC1CCCCN1C(=O)c1cc(COc2ccc3ncccc3c2)on1 (configuration not stated) | 14 | 20* | 2 | 1 | 0 | 0
CCOC(=O)c1c(NC(=S)NC)sc2c1CC(C)(C)SC2 | 19 | 1 | -5 | 1 | . | .
O=C(O)CSc1cnc2ccccc2n1 | 9 | 18* | -1 | 1 | -1 | -3
CCc1nc2ccc(C(=O)NCc3ccc(OC)cc3)cn2c1N(CCC(C)C)CCN(C)C | 28 | -2 | -9 | -1 | . | .
COc1ccc(OC)c(NC(=O)CSc2nc3[nH]c(=O)cc(O)c3s2)c1 | 2 | -2 | 7 | -2 | . | .
C[C@H]1CCCCO[C@H](CN(C)Cc2ccccc2)[C@@H](C)CN([C@@H](C)CO)C(=O)c2cc(NC(=O)CCC(F)(F)F)ccc2O1 | -8 | 23* | 20 | 0 | -1 | 0
CSCCC(NC(=O)c1ccc(Cl)cc1)C(=O)OCC(=O)N1CCCC1=O (configuration not stated) | 15 | 2 | 2 | -3 | . | .
CC1(C)c2[nH]c3ccccc3c2C[C@@H]2C(=O)N(c3cc(F)ccc3F)C(=O)N21 | 12 | 7 | 11 | 1 | . | .
O=c1c2ccccc2nc2n1CCc1ccc(Br)cc1-2 | . | 1 | 4 | . | . | .
CC(C)Oc1ccc(C(=O)Nc2ccc(N3CCN(C(=O)c4ccco4)CC3)cc2)cc1 | 5 | 15* | 3 | 7 | 0 | -2
Cc1ccc2nc(-c3ccc(NC(=O)CN4CCN(C(=O)c5ccco5)CC4)cc3)sc2c1 | 20 | 15* | 12 | 2 | 0 | 60*
c1ccc(CCCN2CCN(c3ccccn3)CC2)cc1 | 5 | -1 | -2 | 0 | . | .
N#Cc1ccc(OCC(=O)N2CCCC2=O)cc1 | 0 | 15* | -3 | 0 | 0.7* | 2
O=C(NCc1ccc2c(c1)OCO2)c1nc(S(=O)(=O)Cc2ccccc2)ncc1Cl | 1 | -2 | -6 | -6 | . | .
N#Cc1c(Nc2ccccc2)c(/C=N/NCCO)c[nH]c1=O | -2 | 0 | -1 | -1 | . | .
COc1ccc(COC[B-](F)(F)F)cc1 | -34 | 11 | -9 | -1 | . | .
CC(C)C[C@@H]1Cc2[nH][nH]c(=O)c2[C@H](C(C)C)O1 | . | 2 | -8 | . | . | .
CCCC[C@@H]1C=C(C(=O)O)[C@H](c2ccc3c(c2)OCO3)N1S(=O)(=O)c1ccc(C)cc1 | 5 | 16* | -2 | 1 | 1.3* | 6
O=C(Nc1n[nH]c(=S)s1)c1ccc2ccccc2c1 | 11 | 18* | -5 | 0 | 0 | 2
Cn1c(N)c(C(=O)COC(=O)CNC(=O)c2ccc(Cl)cc2Cl)c(=O)n(C)c1=O | 14 | 14* | -4 | -2 | 0 | -2
Cc1ccc(C(=O)N2CCN(S(=O)(=O)N3CCCCCC3)CC2)cc1 | 8 | -6 | 31 | 0 | . | .
Cc1ccc(SCc2cc(=O)[nH]c(N3CCN(Cc4ccccc4)CC3)n2)cc1 | -1 | 18* | -4 | 0 | -1 | 12
FC(F)(F)Oc1ccc(Nc2nc(N3CCOCC3)nc(N3CCOCC3)n2)cc1 | 2 | 15* | 4 | 1 | 0 | -4
